DNMT1 inh = blocks human DNA methyltransferase DNMT1. P26358. DNMT1 molecular beacon, Hinp1I cleavage, fluorescence. inhibition (reported as % activation of signal), % at 10 µM. 360,000 compounds, 0.83% hits. AID 588458; in the data active means inhibition above about 50%
Scp1 inh = Scp-1 (human) phosphatase inhibition; inhibition, % at 20 µM; Q9GZU7; Recombinant Scp1, phosphopeptide, malachite green phosphate absorbance; 340,000 compounds, 0.88% hits;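 active means inhibition above about 50% at 20 µM, limit read from the data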
Target sequence (Q9GZU7 76-261 limits assumed): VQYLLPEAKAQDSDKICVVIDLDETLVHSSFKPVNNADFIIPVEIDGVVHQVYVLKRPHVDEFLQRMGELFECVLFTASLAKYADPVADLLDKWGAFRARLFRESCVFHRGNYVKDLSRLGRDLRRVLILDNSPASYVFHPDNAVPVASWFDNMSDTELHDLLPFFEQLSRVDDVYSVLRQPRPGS
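Material: truncated SCP-1 phosphatase (76-261aa) / Buffer or medium: 50 mM Tris acetate pH 5.5, 0.005% Tween-20, 10 mM MgCl2 / Compound dosing: one concentration, 20 µM, with 1.0% DMSO / Incubation: 45 min room-temperature reaction, 5 min colour, 30 min stabiliser / Detection: colorimetric free-phosphate detection, absorbance 630 nm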
CSN inh = inhibitors of human CSN-mediated cullin deneddylation | Q92905 | Purified CSN, SCF-Nedd8-OG deneddylation, fluorescence polarization | inhibition, % at 12.5 µM | 360,000 compounds, 0.38% hits | AID 651999;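 active means pattern-corrected inhibition above about 35%, with an unprinted fluorescence ratio check between 0.5 and 1.5, limit read from the data, passing the limit was not always enough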
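Assay system: purified human Csn5 enzyme expressed in HEK293T cells; measure: % inhibition; also added: SCFSkp2-Nedd8OG substrate at 10 nM final; technique: fluorescence polarization; times: reaction 90 min, room temperature; medium: Tris buffer pH 7.5, NaCl, DTT, Tween-20, trehalose, ovalbumin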
STEP block = blocks human striatal-enriched tyrosine phosphatase. P54829. recombinant STEP, OMFP fluorogenic substrate, fluorescence. inhibition, % at 20 µM. 360,000 compounds, 0.25% hits. AID 588621;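 active means inhibition at 20 µM, scaled per plate between control wells, above about 37%, limit read from the data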
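material = STEP tyrosine phosphatase | reagent = fluorogenic phosphatase substrate OMFP at 25 µM final | doses = single compound dose of 20 µM, 1% DMSO final | schedule = 20 min reaction, room temperature, in the dark | measured by = fluorescence, 480/540 nm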
LMPTP block = LMPTP (human) inhibition; P24666; recombinant LMPTP-A, OMFP fluorogenic substrate, fluorescence intensity; inhibition, % at 20 µM; 360,000 compounds, 0.22% hits; AID 651560;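 active means compounds that cut the enzyme signal by at least half of the control window in the single-dose screen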
Target sequence (P24666 whole entry, looked up): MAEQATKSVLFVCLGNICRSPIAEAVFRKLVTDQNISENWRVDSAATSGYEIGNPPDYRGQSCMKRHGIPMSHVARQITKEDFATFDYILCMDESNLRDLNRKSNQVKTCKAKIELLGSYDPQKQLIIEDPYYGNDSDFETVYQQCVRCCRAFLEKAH
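Test system – LMPTP-A phosphatase enzyme · Quantity – 0.625 nM LMPTP-A final · Reagent – OMFP substrate, 400 µM final · Dosing – one test concentration per compound, 20 µM, with 3% DMSO overall · Timing – 50 min enzyme reaction at room temperature, protected from light · Detection – fluorescence intensity · Controls – substrate-only low control, DMSO enzyme-plus-substrate high control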
SUMO1-SIM PPI = alters human SUMO1 binding to SIM partners. 360,000 compounds, 0.33% hits. SUMO1 binding to a labelled peptide, TR-FRET, 1 h. P63165. inhibition, % at 20 µM; in the data active means inhibition above about 37%
Target sequence (P63165 whole entry, looked up): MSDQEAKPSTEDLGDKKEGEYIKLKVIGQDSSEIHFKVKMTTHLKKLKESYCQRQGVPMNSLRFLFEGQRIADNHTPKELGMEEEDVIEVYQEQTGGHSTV
STEP conf = STEP (human) phosphatase inhibition, single concentration confirmation; shares compounds with STEP block; recombinant STEP, OMFP fluorogenic substrate, fluorescence; inhibition, % at 20 µM; 520 compounds, 32% hits; AID 623866; call rule not given here
A number is an active result; n = inactive; x = no result given. Hits are enriched below; roughly 1.9% of the tested compounds scored in any of these assays.

SMILES	DNMT1 inh	Scp1 inh	CSN inh	STEP block	LMPTP block	SUMO1-SIM PPI	STEP conf
Cc1ccc(S(=O)(=O)N2C[C@@H](C)[C@]3(C2)[C@H](O)[C@H](OC(=O)NCc2ccco2)C[C@H]2C(=O)N(c4ccccc4)C(=O)[C@H]23)cc1	n	x	n	n	n	n	x
O=C(CCOc1ccccc1)Nc1ccc(S(=O)(=O)Nc2ncccn2)cc1	n	n	n	n	n	n	x
COc1ccc(C(=O)Nc2cc(-c3ccc(C)cc3)no2)cc1	n	n	n	94	n	n	n
CN(C)c1ccc(C(=S)N2CCN(Cc3ccccc3)CC2)cc1	n	n	n	84.8	n	n	39.5
N#C/C(=C/c1ccc(OCc2ccc(C(=O)O)cc2)c(Br)c1)c1cccc(F)c1	93	50	n	94	86	n	n
COc1ccc(C(=O)c2c[nH]c(C(=O)NCc3cccs3)c2)cc1	n	n	n	n	n	n	x
C=CCn1c(=O)/c(=C/c2ccc(Cl)cc2)s/c1=C(/C#N)c1nnc2n1CCCCC2	n	n	n	n	n	n	x
CC12CN(C(=O)c3cccc([N+](=O)[O-])c3)C3(C#N)CC1CCC23C (stereo not drawn)	n	n	n	n	n	n	x
Cc1ccc2c(c1)N(CC(=O)NCC(C)c1ccccc1)C(=O)c1cccnc1O2 (stereo not drawn)	n	n	n	n	n	n	x
CCN1CCN(CCCN(Cc2ccco2)C(=S)Nc2cc(Cl)ccc2C)CC1	n	n	n	41	n	n	n
CCCCC(=O)Nc1ccc2c(c1)nc(CCN1CCOCC1)n2C	n	n	n	45.9	n	n	n
COc1ccc(-c2noc(CCC(=O)N3CCN(c4cccc(OC)c4)CC3)n2)cc1	n	n	n	n	n	n	x
CC(C)N(C)CCOC(=O)c1ccccc1Br	n	n	n	78	n	n	n
O=C(N/N=C/c1ccc(OC(=O)c2cccc(F)c2)cc1)c1cccnc1	n	n	41	98	57	n	n
Cc1cc(C)cc(NC(=S)NC2CC3CCCC(C2)N3C2CCCC2)c1 (stereo not drawn)	n	n	n	40.5	n	n	n
Nc1c(C(=O)c2ccc(Br)cc2)oc2ccccc12	n	n	n	43	n	n	n
Cc1cccc(N2CCN(S(=O)(=O)c3ccc4c(c3)CCN4C(=O)CCC(=O)O)CC2)c1C	n	n	n	41	n	n	n
Cc1nn2c(CN(C(=O)COc3ccccc3)c3ccccc3)nnc2c2ccccc12	n	n	n	122	n	n	n
CC1=C(C#N)C(Nc2cc(C)ccn2)(C(F)(F)F)C(=O)N1 (stereo not drawn)	n	n	n	n	n	n	x
Cc1csc2ncc(C(=O)NCc3ccccn3)c(=O)n12	n	n	n	98	n	n	n
NS(=O)(=O)c1ccc(CCNC(=O)C2Cc3ccccc3CN2C(=O)c2ccco2)cc1 (stereo not drawn)	n	n	n	n	n	n	x
O=C1CCCN1CCCNC(=S)Nc1ccc(F)cc1	n	n	n	43	n	n	n
S=C(c1ccc(Br)cc1)N1CCN(Cc2ccccc2)CC1	n	n	n	90.2	n	n	38.3
Cc1ccc(Cn2c(SCCN3CCCCC3)nc3c2c(=O)[nH]c(=O)n3C)cc1	n	n	n	61	n	n	n
O=C(Nc1ccc(Cl)cc1)c1csc(COCCO)n1	n	x	n	n	n	n	x
SMILES	DNMT1 inh	Scp1 inh	CSN inh	STEP block	LMPTP block	SUMO1-SIM PPI	STEP conf
O=C1CC(=O)Nc2cc(S(=O)(=O)NCc3cccs3)ccc2N1	n	n	n	73.8	n	n	n
COc1ccc(NC(=O)c2cc(=O)c3ccccc3o2)cc1Cl	n	n	n	42	n	n	28
S=C1NC(C23CC4CC(CC(C4)C2)C3)=CC(c2ccc3c(c2)OCO3)N1 (stereo not drawn)	n	n	n	61.6	n	n	24.8
Cc1ccc(NC(=O)NC2CC(=O)N(c3ccc4c(c3)OCCO4)C2)c(C)c1 (stereo not drawn)	n	n	n	n	n	n	x
CN(C)c1ccc(C(=O)N=c2sccn2C)cc1[N+](=O)[O-]	n	n	n	n	n	n	x
O=C(CN1CCOCC1)Nc1ccc([N+](=O)[O-])cc1	n	n	n	n	n	n	x
CC(CCc1ccccc1)NC(=O)CCNS(=O)(=O)c1ccccc1C(F)(F)F (stereo not drawn)	n	n	n	n	n	n	x
Cn1c(=O)[nH]c(=O)c2c1nc(SCCN1CCCCC1)n2CCCc1ccccc1	n	n	n	80	n	n	46
CN(Cc1ccccc1)C(=O)c1ccccc1Br	n	n	n	n	n	n	x
O=C(N/N=C/c1ccncc1)c1cc(-c2ccc(Br)s2)[nH]n1	n	n	n	n	n	n	x
O=C(NC1CCCCCC1)C(=S)NC1CCCCC1	n	n	n	57	n	n	31
O=C(Nn1cnnc1)c1ccc(Br)s1	n	n	n	118	n	n	n
COC(=O)c1sccc1NC(=O)c1ccc(C#N)cc1	n	116.5	n	98.2	n	n	n
COc1cc2c(cc1NC(=O)c1cccc([N+](=O)[O-])c1)oc1ccccc12	n	n	n	84	66	n	n
O=C1C(=O)N(CCCO)C(c2ccc(Br)cc2)/C1=C(\O)c1ccc(Br)cc1 (stereo not drawn)	n	n	n	41	n	n	38
Cc1n[nH]c(=O)nc1NCc1ccc(Cl)cc1	n	n	n	39.4	n	n	n
CCN(CC)S(=O)(=O)c1cc(NS(=O)(=O)c2cccc(C(=O)O)c2)ccc1C	n	n	n	n	n	n	x
O=C(c1ccco1)N(c1ccccn1)c1ccccn1	n	n	n	n	n	n	x
CC12C=CC3(O1)C(C(=O)N(c1ccccc1)C3C(=O)NC1CCCC1)C2C(N)=O (stereo not drawn)	n	n	n	n	n	n	x
COc1cc(/C=N/NC(=O)c2cc(-c3ccc4c(c3)OCO4)n[nH]2)ccc1O	n	n	n	n	n	n	x
COCCCNC(=O)Cc1c(C)c2c(cc(C)c3c(C(C)(C)C)coc32)oc1=O	n	n	n	n	n	n	x
O=S(=O)(O)c1cc(O)c2cc(Nc3ccccc3)ccc2c1	98	88	n	72	83	77	100
CCC(=O)c1ccc(OCC(=O)OCC(=O)Nc2sccc2C(N)=O)cc1	n	n	n	n	n	n	x
CCOc1ccc(OCCOC(=O)C2CCN(S(=O)(=O)c3ccc(C)c(C)c3)CC2)cc1	n	n	n	n	n	n	x
CCOC(=O)Cc1cc(=O)[nH]n(-c2ccccc2)c1=O	n	n	n	n	n	n	x
CN1CCN(C(=O)/C=C/c2ccc3c(c2)OCO3)CC1	n	n	n	57.0	n	n	n

From PubChem BioAssay
